Kd data for 5 molecules are collected here from paper PMC10076185 (Experimental eye research, 2023).

Experiment in all cases: SPR, protein immobilised by amine coupling, OneStep injection
Holding throughout (format): binding
(In general: SPR reads the build-up and loss of mass on a sensor chip optically.)

The target in assay [1] is GSTP1 (Homo sapiens, UniProt P09211). Put shortly: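 Human GSTP1 was expressed in E. coli and purified in-house, then amine-coupled to a carboxyl chip with an unmodified reference surface. Test compound in 100% DMSO was diluted to 1–100 µM in running buffer (10 mM PBS, 0.1% polyvinylpyrrolidone, 5% DMSO, pH 7.4) and injected as a Taylor-dispersion gradient, three times per concentration, at 25 °C. Sensorgrams were double-referenced with buffer blanks, and equilibrium binding constants were fitted.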

The target of assay [2] is Apo-D (Homo sapiens, UniProt P05090). Put shortly:
(§1)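 Recombinant human proteins from commercial sources were amine-coupled to a carboxyl sensor chip beside an unmodified reference surface. Test compound in 100% DMSO was diluted to 1–100 µM in running buffer (10 mM PBS, 0.1% polyvinylpyrrolidone, 5% DMSO, pH 7.4) and given as a Taylor-dispersion gradient, three injections each, at 25 °C and 10 Hz. Sensorgrams were zeroed and double-referenced against buffer blanks, and equilibrium constants were fitted.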

The target in assay [3] is Apo-E (Homo sapiens, UniProt P02649). Summed up:
as §1

The target in assay [4] is Apo-AI (Homo sapiens, UniProt P02647).
For assay [5], the target named is Human IRBP (Homo sapiens, UniProt P10745).
Assay [6] concerns the target Apo-AII (Homo sapiens, UniProt P02652). Summed up: as §1
The target of assay [7] is Apo-M (Homo sapiens, UniProt O95445). Summed up: as §1

As a reminder, the Kd is the concentration at which binding is half-saturated. A lower Kd goes with higher affinity.

Apo-E, sequence (P02649 19-317): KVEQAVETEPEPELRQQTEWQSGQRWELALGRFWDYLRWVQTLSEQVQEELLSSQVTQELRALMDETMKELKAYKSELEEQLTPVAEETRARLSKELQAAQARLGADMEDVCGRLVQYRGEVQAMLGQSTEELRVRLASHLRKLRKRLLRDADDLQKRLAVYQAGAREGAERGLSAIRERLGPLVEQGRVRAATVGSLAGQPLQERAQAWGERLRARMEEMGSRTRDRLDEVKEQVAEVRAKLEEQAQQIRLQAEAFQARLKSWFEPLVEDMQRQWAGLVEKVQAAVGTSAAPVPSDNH
Human IRBP, sequence (P10745 18-1247): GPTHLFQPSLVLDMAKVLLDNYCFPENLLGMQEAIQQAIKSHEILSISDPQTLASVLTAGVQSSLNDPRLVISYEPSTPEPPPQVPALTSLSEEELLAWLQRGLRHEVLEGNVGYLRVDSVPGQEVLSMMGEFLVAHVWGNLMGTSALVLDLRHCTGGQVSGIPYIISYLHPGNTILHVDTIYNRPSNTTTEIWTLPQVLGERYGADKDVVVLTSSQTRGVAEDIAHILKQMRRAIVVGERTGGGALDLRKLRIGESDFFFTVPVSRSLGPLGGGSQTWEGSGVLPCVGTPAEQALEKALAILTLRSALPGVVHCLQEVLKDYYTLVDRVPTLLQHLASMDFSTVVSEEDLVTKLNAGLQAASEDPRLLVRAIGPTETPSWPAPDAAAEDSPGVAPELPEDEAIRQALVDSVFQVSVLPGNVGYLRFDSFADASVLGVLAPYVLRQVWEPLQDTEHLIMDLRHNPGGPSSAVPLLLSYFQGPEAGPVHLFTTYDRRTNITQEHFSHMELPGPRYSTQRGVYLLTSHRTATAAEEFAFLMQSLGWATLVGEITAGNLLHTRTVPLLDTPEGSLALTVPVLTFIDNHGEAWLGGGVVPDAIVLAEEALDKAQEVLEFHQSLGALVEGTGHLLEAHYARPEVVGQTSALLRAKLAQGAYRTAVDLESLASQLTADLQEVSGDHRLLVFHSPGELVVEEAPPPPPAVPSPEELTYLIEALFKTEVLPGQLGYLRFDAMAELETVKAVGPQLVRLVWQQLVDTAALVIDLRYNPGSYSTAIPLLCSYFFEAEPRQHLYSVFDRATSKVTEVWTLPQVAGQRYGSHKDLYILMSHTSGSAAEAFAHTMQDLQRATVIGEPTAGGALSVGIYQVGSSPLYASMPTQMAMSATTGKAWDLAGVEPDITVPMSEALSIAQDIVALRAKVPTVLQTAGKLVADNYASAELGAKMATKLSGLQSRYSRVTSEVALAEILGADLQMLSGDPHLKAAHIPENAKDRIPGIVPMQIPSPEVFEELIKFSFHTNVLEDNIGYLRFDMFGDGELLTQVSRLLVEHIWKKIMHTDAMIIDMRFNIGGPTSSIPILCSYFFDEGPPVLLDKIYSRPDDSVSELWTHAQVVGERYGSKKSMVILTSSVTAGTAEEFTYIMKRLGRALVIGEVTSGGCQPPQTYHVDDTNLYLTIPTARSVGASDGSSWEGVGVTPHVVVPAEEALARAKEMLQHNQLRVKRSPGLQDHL
Apo-M, sequence (O95445 whole entry): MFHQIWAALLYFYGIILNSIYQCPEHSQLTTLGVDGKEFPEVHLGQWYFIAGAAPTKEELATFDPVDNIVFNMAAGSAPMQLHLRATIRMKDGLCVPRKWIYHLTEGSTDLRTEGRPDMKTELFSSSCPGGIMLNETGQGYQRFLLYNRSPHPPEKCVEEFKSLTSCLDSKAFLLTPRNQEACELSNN
GSTP1, sequence (P09211 2-210): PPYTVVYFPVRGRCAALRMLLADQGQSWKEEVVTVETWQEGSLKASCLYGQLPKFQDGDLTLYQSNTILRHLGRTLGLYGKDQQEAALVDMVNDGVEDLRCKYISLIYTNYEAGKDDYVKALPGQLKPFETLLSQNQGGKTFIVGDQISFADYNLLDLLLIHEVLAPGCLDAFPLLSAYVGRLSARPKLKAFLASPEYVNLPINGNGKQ
Apo-AI, sequence (P02647 25-267): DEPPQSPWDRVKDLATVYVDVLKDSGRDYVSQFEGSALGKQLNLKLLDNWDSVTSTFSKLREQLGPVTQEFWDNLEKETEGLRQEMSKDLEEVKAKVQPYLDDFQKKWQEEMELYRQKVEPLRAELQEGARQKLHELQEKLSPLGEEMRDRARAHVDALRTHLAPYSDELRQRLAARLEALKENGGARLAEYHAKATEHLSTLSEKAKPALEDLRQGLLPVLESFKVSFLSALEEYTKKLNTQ
Apo-AII, sequence (P02652 24-100): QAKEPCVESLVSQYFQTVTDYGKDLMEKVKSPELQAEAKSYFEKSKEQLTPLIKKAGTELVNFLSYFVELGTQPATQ
Apo-D, sequence (P05090 21-189): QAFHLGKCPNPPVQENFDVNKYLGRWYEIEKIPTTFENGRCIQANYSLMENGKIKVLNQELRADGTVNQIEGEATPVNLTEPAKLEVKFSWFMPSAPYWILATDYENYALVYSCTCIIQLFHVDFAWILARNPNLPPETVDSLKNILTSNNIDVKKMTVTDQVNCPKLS

For `CC1=C(/C=C/C(C)=C/C=C/C(C)=C/C=C/C=C(C)/C=C/C=C(C)/C=C/C2=C(C)C[C@@H](O)CC2(C)C)C(C)(C)C[C@H](O)C1` [Zeaxanthin], the Kd in assay [1] was determined as 0.053 ± 0.01 µM; in assay [2] it was 68.2 µM; in assay [3], 9.25 µM; in assay [4] it was 5.62 µM; in assay [5] it was 1.64 ± 0.5 µM; in assay [6], 1.84 ± 0.09 µM. The same molecule came in with a Kd in assay [7] of 81 ± 9 µM.

In the case of `CC1=C(/C=C/C(C)=C/C=C/C(C)=C/C=C/C=C(C)/C=C/C=C(C)/C=C/C2=C(C)C(=O)[C@@H](O)CC2(C)C)C(C)(C)C[C@H](O)C1=O` [Astaxanthin], the Kd in assay [1] was found to be 0.15 ± 0.02 µM; in assay [5], 1.64 ± 0.06 µM.

As for `CC1=C(/C=C/C(C)=C/C=C/C(C)=C/C=C/C=C(C)/C=C/C=C(C)/C=C/C2=C(C)CCCC2(C)C)C(C)(C)CCC1` [β-Carotene], the Kd in assay [2] is 0.01 µM; in assay [3] it was 0.4 ± 0.06 µM; in assay [4] it was 0.33 ± 0.03 µM; in assay [5] it was 0.92 ± 0.1 µM; in assay [7] it was 0.05 µM.

For the molecule `CC1=C(/C=C/C(C)=C/C=C/C(C)=C/C=C/C=C(C)/C=C/C=C(C)/C=C/C2=C(C)C[C@H](O)CC2(C)C)C(C)(C)C[C@H](O)C1` [meso-Zeaxanthin], the Kd in assay [1] was 0.055 ± 0.03 µM; in assay [2], 45.6 µM; in assay [3], 6.22 µM; in assay [4], 7.9 ± 0.2 µM; in assay [5], 1.85 ± 0.3 µM; in assay [6] it was 1.6 ± 0.7 µM. The molecule further displayed a Kd in assay [7] of 35.4 ± 0.8 µM.

As to `CC1=C[C@H](O)CC(C)(C)[C@H]1/C=C/C(C)=C/C=C/C(C)=C/C=C/C=C(C)/C=C/C=C(C)/C=C/C1=C(C)C[C@@H](O)CC1(C)C` [Lutein], the dissociation constant (Kd) was found to be 84 ± 1 µM in assay [2]; 21 ± 1 µM in assay [3]; 12.1 µM in assay [4]; 1.06 ± 0.2 µM in assay [5]; 6.1 ± 0.3 µM in assay [6]; 35 ± 1 µM in assay [7].
